Assay results from PubChem BioAssay.

Assay: Restrictive medium S. cerevisiae growth inhibition, OD615, pilot screen of yeast lifespan reduction project, restrictive growth control (AID 706);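 also: modified DeaD lifespan yeast strain shifted to restrictive glucose medium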
Settings: OD615, 48 h, at 10 µM, active compounds read high;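 active = growth inhibition above a set limit, 3 SD over mean compound inhibition, in both replicates (cut at about 43% in these data); inconclusive = above the limit in only one replicate; inactive = at or below the limit in both replicates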
Outline: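 material = engineered S. cerevisiae DeaD strain | medium = glucose-based CSMM-D restrictive medium | times = 4 h pre-incubation, 48 h exposure at 30 °C | technique = OD615 absorbance reading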

Growth inhibition, inactive:
CCc1cc(=O)n2[nH]c(C)c(-c3ccccc3OC)c2n1 0.365%, Cc1ccc(CSc2nc3c(c(=O)[nH]2)CCC3)cc1 -26.7%, CN(CCNS(=O)(=O)c1ccc2c(c1)oc(=O)n2C)Cc1ccccc1 5.57%, COc1ccc(-c2nnc(SCC(=O)NC(C)c3ccccc3)o2)cc1 (stereo not drawn) -1.46%, CCOc1ccc(Cn2nnc(C(=O)Nc3cc(C)cc(C)c3)c2N)cc1 1.04%, CCCCCn1c(CN2CCN(C(=O)c3ccco3)CC2)nc2c1c(=O)n(C)c(=O)n2C -8.78%, CCN1CCN(Cc2ccc(NC(=O)Nc3ccccc3)cc2)CC1 -11.3%, CCCN(CCC)C(=O)c1c(C)[nH]c(C(=O)OCC)c1C -3.27%, COc1cccc(C2CC(c3c(Cl)cccc3Cl)n3nc(N)nc3N2)c1 (stereo not drawn) 9.22%, Cc1c(C(=O)OCc2ccccc2)[nH]c2c1C(=O)CC(c1ccco1)C2 (stereo not drawn) -7.56%, Cn1c(=O)c2c(nc(SCCOc3ccc4ccc(=O)oc4c3)n2C)n(C)c1=O 1.18%, COc1ccc(NC(=O)CN(c2cc(C)cc(C)c2)S(=O)(=O)c2c(C)noc2C)cc1OC -4.85%, CCOc1ccc(N2CC(C(=O)Nc3ccccc3OC)CC2=O)cc1 (stereo not drawn) -1.77%, CC(C)CNc1oc(-c2ccc(F)cc2)nc1C#N -11.5%, O=C(Nc1nnc(N2CCCCCC2)s1)c1cc(-c2ccc(Br)cc2)on1 -7.24%, Cc1ccc(N=Cc2ccc[nH]2)c(O)c1 -5.83%, CCCOC(=O)c1[nH]c2c(c1C)C(=O)CC(c1cc(OC)c(OC)c(OC)c1)C2 (stereo not drawn) -14.6%, C=CCSc1nc2sc(C)c(C)c2c(=O)[nH]1 -12.2%, O=C(c1ccc(Br)cc1)N1CCN(S(=O)(=O)c2ccccc2)CC1 11.1%, CN(C(=O)c1ccco1)c1nnc(C23CC4CC(CC(C4)C2)C3)s1 -8.94%, COc1ccc(-c2nc3c(n2O)CCC/C3=N\O)cc1 4.75%, CC1CCC(NC(=O)C2(C)CCC(=O)N2Cc2cccnc2)CC1 (stereo not drawn) -10.1%, Cc1cnc(NC(=O)CSc2nnc(COc3c(C)cccc3C)o2)s1 -2.15%
